Activity calls are given as the source filed them. No cut-off for these calls is given here.
How the values were obtained:
HepG2 [1] = experiment: Decrease in cholesterol level in human HepG2 cells at 1 uM after 24 hrs by […] assay in presence of 0.5 mM oleic acid sodium; format: functional
How it was run: (§1)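 HepG-2 cells seeded, then after 24 h exposed to 0.5 mM oleic acid sodium plus compound (1 µM; dose series up to 10 µM) for 24 h, DMSO vehicle. Cells lysed in 0.2% Triton X-100 for 1 h, sonicated, centrifuged. Triglyceride measured by GPO-POD kit and cholesterol by kit, both normalized to BCA protein; n = 3.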

[2] = Decrease in triglyceride accumulation in mouse 3T3L1 cells at 10 uM for 3 days oil red O staining based microscopic analysis; format: functional, cell-based; conditions: 3T3-L1
How it was run: (§2)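 3T3-L1 cells differentiated from 2 days post-confluence with IBMX/dexamethasone/insulin cocktail for 3 days, then insulin medium to Day 6. Compounds at 1 and 10 µM added Day 0 for 3 days. Triglyceride read on Day 6 with Oil Red O (formaldehyde fixation, 30 min stain, isopropanol extraction, OD 510 nm); n = 3.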

HepG2 [3] = experiment: Decrease in triglyceride level in human HepG2 cells at 1 uM after 24 hrs by GPO-POD assay in presence of 0.5 mM oleic acid sodium; format: functional; how it was run: as §1
3T3-L1 [4] = experiment: Inhibition of cell proliferation in mouse 3T3L1 cells at 5 uM for 9 days; format: functional, cell-based
How it was run: (§3)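 3T3-L1 preadipocytes were induced to differentiate (IBMX/dexamethasone/insulin for 3 days, then insulin) with compound added from day 0 at 0.5 or 5 µM; DMSO vehicle served as control. Cells were collected and counted every day to follow proliferation and to find when contact inhibition resumed.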

3T3-L1 [5] = experiment: Inhibition of cell differentiation in mouse 3T3L1 cells assessed as delayed time point of cell contact inhibition at 5 uM for 9 days; format: functional; how it was run: as §3
[6] = Decrease in triglyceride level in mouse 3T3L1 cells during all developmental stages at 5 uM for 9 days; format: functional, cell-based; conditions: 3T3-L1
How it was run: (§4)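 During 3T3-L1 differentiation with compound present (0.5 µM, or 5 µM for one compound), cells were collected and counted every day and triglyceride content was measured by TG assay.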

[7] = Decrease in triglyceride accumulation in mouse 3T3L1 cells at 1 uM for 3 days oil red O staining based microscopic analysis; format: functional, cell-based; conditions: 3T3-L1; how it was run: as §2
3T3-L1 [8] = experiment: Inhibition of cell differentiation in mouse 3T3L1 cells assessed as delayed time point of cell contact inhibition at 0.5 uM for 9 days; format: functional; how it was run: as §3
[9] = Decrease in triglyceride level in mouse 3T3L1 cells during all developmental stages at 0.5 uM for 9 days; format: functional, cell-based; conditions: 3T3-L1; how it was run: as §4
[10] = Downregulation of C/EBP alpha mRNA level in mouse 3T3L1 cells at 0.2 mM after 24 hrs by RT-PCR analysis; format: functional, cell-based; conditions: 3T3-L1
[11] = Downregulation of PPAR-gamma mRNA level in mouse 3T3L1 cells at 0.2 mM after 24 hrs by RT-PCR analysis; format: functional, cell-based; conditions: 3T3-L1
[12] = Downregulation of SREBP-1c mRNA level in mouse 3T3L1 cells at 0.2 mM after 24 hrs by RT-PCR analysis; format: functional, cell-based; conditions: 3T3-L1
[13] = Downregulation of C/EBP beta mRNA level in mouse 3T3L1 cells at 0.2 mM after 24 hrs by RT-PCR analysis; format: functional, cell-based; conditions: 3T3-L1
[14] = Downregulation of C/EBP alpha mRNA level in mouse 3T3L1 cells at 0.2 mM after 2 hrs by RT-PCR analysis; format: functional, cell-based; conditions: 3T3-L1
3T3-L1 [15] = experiment: Effect on LKB1 expression in mouse 3T3L1 cells at 0.2 mM after 10 mins, 2 and 24 hrs by western blot analysis; format: functional, cell-based
How it was run: (§5)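 3T3-L1 cells in DMEM/10% FBS at 37 °C, 5% CO2, exposed for 10 min, 2 h or 24 h alongside a DMSO vehicle. Cells were lysed in RIPA with PMSF, Na3VO4, NaF and protease inhibitors. Lysates were run on SDS-PAGE and blotted to PVDF, blocked in 5% BSA, then probed with primary antibodies for 16 h at 4 °C and an HRP secondary. Bands were normalised to GAPDH, with the 10 min DMSO group set as 100%; n = 3.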

[16] = Downregulation of C/EBP delta mRNA level in mouse 3T3L1 cells at 0.2 mM after 24 hrs by RT-PCR analysis; format: functional, cell-based; conditions: 3T3-L1
3T3-L1 [17] = experiment: Activation of AMPK-mediated ACC in mouse 3T3L1 cells assessed as increase in phophorylated ACC level at 0.2 mM after 10 mins by western blot analysis; format: cell-based; how it was run: as §5
3T3-L1 [18] = experiment: Activation of AMPK-mediated ACC in mouse 3T3L1 cells assessed as increase in phophorylated ACC level at 0.2 mM after 24 hrs by western blot analysis; format: cell-based; how it was run: as §5
[19] = Downregulation of PPAR-gamma mRNA level in mouse 3T3L1 cells at 0.2 mM after 2 hrs by RT-PCR analysis; format: functional, cell-based; conditions: 3T3-L1
3T3-L1 [20] = experiment: Activation of AMPK alpha in mouse 3T3L1 cells assessed as increase in phophorylated AMPK alpha at Thr 172 residue level at 0.2 mM after 10 mins by western blot analysis; format: cell-based; how it was run: as §5
3T3-L1 [21] = experiment: Activation of AMPK alpha in mouse 3T3L1 cells assessed as increase in phophorylated AMPK alpha at Thr 172 residue level at 0.2 mM after 24 hrs by western blot analysis; format: cell-based; how it was run: as §5

With O=Cc1c(-c2nc3ccccc3c(=O)[nH]2)[nH]c2ccccc12 the “inhibition (INH)” value (HepG2 [1]) was 24.1%, the inhibition [2] was 20.1% and the “inhibition (INH)” value (HepG2 [3]) was 16.7%. The inhibition (3T3-L1 [4]) was “Active”, the Time (3T3-L1 [5]) was 5 days and the inhibition [6] was “Active”. It also gave an inhibition [7] of 14.8%.

With O=Cc1c(-c2nc(NCCN3CCCCC3)c3ccccc3n2)[nH]c2ccccc12 the inhibition (INH) (HepG2 [1]) was over 50%, the inhibition [2] was 87.2% and the inhibition (HepG2 [3]) was “Active”. The Time (3T3-L1 [8]) was 6 days and the inhibition [9] was “Active”.

With O=Cc1c(-c2nc(NCCc3ccccc3)c3ccccc3n2)[nH]c2ccccc12 the inhibition (INH) (HepG2 [1]) was over 50%.

With NC(=O)c1ncn([C@@H]2O[C@H](COP(=O)(O)O)[C@@H](O)[C@H]2O)c1N the inhibition [10] was “Active”, the inhibition [11] was “Active” and the inhibition [12] was “Active”. The inhibition [13] was “Active”, the inhibition [14] was “Active” and the Activity (3T3-L1 [15]) was “inactive”. For the same molecule, the inhibition [16] was “Active”, the Activity (3T3-L1 [17]) was “Active” and the Activity (3T3-L1 [18]) was “Active”. The inhibition [19] was “Active”, the Activity (3T3-L1 [20]) was “Active” and the Activity (3T3-L1 [21]) was “Active”.

For CCN(CC)CCNc1nc(-c2[nH]c3ccccc3c2C=O)nc2ccccc12, the inhibition (INH) (HepG2 [1]) was over 50%, the inhibition [2] was 87.3% and the inhibition (HepG2 [3]) was “Active”.

With CN(C)CCNc1nc(-c2[nH]c3ccccc3c2C=O)nc2ccccc12 the inhibition [2] was 80.1% and the inhibition (HepG2 [3]) was “Active”.

Molecule CN1CCN(c2nc(-c3[nH]c4ccccc4c3C=O)nc3ccccc23)CC1 has an inhibition [2] of 81.6%.

In the case of O=Cc1c(-c2nc(NCCCN3CCOCC3)c3ccccc3n2)[nH]c2ccccc12, the Time (3T3-L1 [8]) is reported as 6 days and the inhibition [9] is reported as “Active”.

For CN(C)CCCC/N=C/c1c(-c2nc3ccccc3c(=O)[nH]2)[nH]c2ccccc12, the Time (3T3-L1 [8]) was 6 days and the inhibition [9] was “Active”.

For CCN(CC)c1nc(-c2[nH]c3ccccc3c2C=O)nc2ccccc12, the inhibition [2] was 82.2%.

In the case of O=c1[nH]c(-c2[nH]c3ccccc3c2/C=N/CCN2CCCC2)nc2ccccc12, the Time (3T3-L1 [8]) is reported as 6 days and the inhibition [9] is reported as “Active”.
